In ChEMBL document CHEMBL1140534, “Heteroaryl beta-tetralin ureas as novel antagonists of human TRPV1” (Bioorg Med Chem Lett, 2007):

How the values were obtained:
[1] = target: T1, Transient receptor potential cation channel subfamily V member 1 (Homo sapiens, UniProt Q8NER1); assay: Antagonist activity at human recombinant TRPV1 expressed in HEK293 cells assessed as inhibition of capsaicin-induced calcium by FLIPR method; assay type: functional, cell-based
Outline: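 Stably transfected hTRPV1/HEK293 cells grown on poly-D-lysine for 2 days, then loaded with Fluo-3/AM for 1 h. Each well receives a single compound concentration. Intracellular Ca2+ is read by FLIPR for 3 min before capsaicin is added at a final 15 nM to fully activate TRPV1. Antagonist potency is reported as IC50.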

[2] = target: T1, Transient receptor potential cation channel subfamily V member 1; assay: Displacement of [3H]RTX from human TRPV1 expressed in HEK293 cells; assay type: cell-based
Outline: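 Membranes from hTRPV1/HEK293 cells, prepared in HEPES buffer pH 7.4 (20 mM HEPES, NaCl, sucrose, MgCl2, CaCl2, KCl). Incubated 60 min at 37 °C with 0.3–0.6 nM [3H]-RTX. Samples cooled on ice, alpha-acid glycoprotein added, then centrifuged and pellets counted by scintillation. Nonspecific binding defined with 200 nM unlabeled RTX. Reported as Ki.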

T1 sequence (Q8NER1 whole entry): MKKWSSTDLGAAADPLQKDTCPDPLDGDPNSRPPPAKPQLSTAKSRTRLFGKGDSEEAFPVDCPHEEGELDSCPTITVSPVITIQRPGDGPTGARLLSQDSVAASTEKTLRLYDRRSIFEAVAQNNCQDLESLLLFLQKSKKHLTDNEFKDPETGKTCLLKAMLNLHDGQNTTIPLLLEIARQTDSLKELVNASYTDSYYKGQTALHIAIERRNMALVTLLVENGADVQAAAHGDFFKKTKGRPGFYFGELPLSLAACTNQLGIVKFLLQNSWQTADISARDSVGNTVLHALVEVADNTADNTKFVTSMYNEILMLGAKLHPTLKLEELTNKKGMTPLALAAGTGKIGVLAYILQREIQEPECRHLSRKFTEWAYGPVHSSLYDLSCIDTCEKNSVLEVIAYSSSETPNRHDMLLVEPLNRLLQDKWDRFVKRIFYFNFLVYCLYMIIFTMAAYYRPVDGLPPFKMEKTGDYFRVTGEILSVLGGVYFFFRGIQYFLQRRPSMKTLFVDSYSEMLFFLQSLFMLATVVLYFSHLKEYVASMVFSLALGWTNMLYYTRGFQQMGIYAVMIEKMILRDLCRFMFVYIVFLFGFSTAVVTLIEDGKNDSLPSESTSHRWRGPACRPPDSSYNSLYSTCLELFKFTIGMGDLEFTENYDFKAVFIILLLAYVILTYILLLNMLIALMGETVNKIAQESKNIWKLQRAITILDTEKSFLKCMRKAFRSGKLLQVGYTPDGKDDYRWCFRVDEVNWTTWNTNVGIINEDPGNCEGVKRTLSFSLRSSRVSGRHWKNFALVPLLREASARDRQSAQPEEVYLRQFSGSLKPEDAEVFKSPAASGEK

IC50 [1] [nM] | Ki [2] [nM] | SMILES
60 | 10 | COc1ccc2c(c1)CCC(NC(=O)Nc1cccc3ccc(O)cc13)C2Cc1ccccc1 (centres undefined)
83 | 16 | O=C(Nc1cccc2cnccc12)NC1CCc2cc(F)ccc2C1Cc1ccoc1 (centres undefined)
17 | 2 | O=C(Nc1cccc2cnccc12)NC1CCc2cc(Br)ccc2C1Cc1ccccc1 (centres undefined)
– | 4 | O=C(NCC(Cc1ccccc1)c1ccc(C(F)(F)F)cc1)Nc1cccc2cnccc12 (centres undefined)
360 | 22 | O=C(Nc1cccc2ccc(O)cc12)NC1CCc2cc(F)ccc2C1Cc1ccc(C(F)(F)F)cc1 (centres undefined)
> 1000 | – | COc1ccc2c(c1)CCC(NC(=O)Nc1cccc3cnccc13)C2Cc1cccnc1 (centres undefined)
13 | 2 | COc1ccc2c(c1)CCC(NC(=O)Nc1cccc3cnccc13)C2Cc1cccc(Cl)c1 (centres undefined)
36 | 8 | COc1ccc(CC2c3ccc(OC)cc3CCC2NC(=O)Nc2cccc3cnccc23)cc1 (centres undefined)
12 | 4 | O=C(Nc1cccc2cnccc12)NC1CCc2cc(F)ccc2C1Cc1ccccc1 (centres undefined)
100 | 2 | C=CCC1c2ccc(F)cc2CCC1NC(=O)Nc1cccc2cnccc12 (centres undefined)
20 | 4 | O=C(Nc1cccc2cnccc12)NC1CCc2ccccc2C1Cc1ccccc1 (centres undefined)
19 | 20 | O=C(NCC(Cc1cccc(C(F)(F)F)c1)c1ccc(F)cc1)Nc1cccc2cnccc12 (centres undefined)
200 | – | O=C(Nc1cccc2cnccc12)NC1CCc2cc(O)ccc2C1Cc1ccccc1 (centres undefined)
22 | 1 | COc1ccc2c(c1)CCC(NC(=O)Nc1cccc3cnccc13)C2Cc1ccc(Br)cc1 (centres undefined)
63 | 11 | O=C(Nc1cccc2cnccc12)NC1CCc2cc(Cl)ccc2C1Cc1ccccc1 (centres undefined)
184 | 578 | COc1ccc(C(CNC(=O)Nc2cccc3cnccc23)Cc2cccnc2)cc1 (centres undefined)
86 | 5 | O=C(Nc1cccc2cnccc12)NC1CCc2ccc(Cl)cc2C1Cc1ccccc1 (centres undefined)
> 1000 | – | N#CCC1c2ccc(Cl)cc2CCC1NC(=O)Nc1cccc2cnccc12 (centres undefined)
25 | 3 | COc1ccc2c(c1)CCC(NC(=O)Nc1cccc3cnccc13)C2Cc1ccccc1 (centres undefined)
14 | 6 | COc1ccc(C(CNC(=O)Nc2cccc3cnccc23)Cc2ccccc2)cc1 (centres undefined)
230 | 20 | COc1cc2c(cc1OC)C(Cc1ccccc1)C(NC(=O)Nc1cccc3cnccc13)CC2 (centres undefined)
21 | 17 | COc1ccc2c(c1)CCC(NC(=O)Nc1cccc3cnccc13)C2Cc1ccc(C#N)cc1 (centres undefined)
350 | 0.8 | O=C(Nc1cccc2cnccc12)NC1CCc2cc(F)ccc2C1CC1CC1 (centres undefined)
10 | 1 | O=C(Nc1cccc2cnccc12)NC1CCc2cc(F)ccc2C1Cc1ccc(C(F)(F)F)cc1 (centres undefined)
5 | 8 | O=C(NCC(Cc1ccccc1)c1ccc(F)cc1)Nc1cccc2cnccc12 (centres undefined)
680 | 1290 | COc1ccc(C(C)CNC(=O)Nc2cccc3cnccc23)cc1 (centres undefined)
140 | 4 | O=C(Nc1cccc2cnccc12)NC1CCc2cc(F)ccc2C1Cc1cccs1 (centres undefined)
16 | 2 | O=C(Nc1cccc2cnccc12)NC1CCc2c(Cl)cccc2C1Cc1ccccc1 (centres undefined)
2 | 2 | COc1ccc2c(c1)CCC(NC(=O)Nc1cccc3cnccc13)C2Cc1ccc(C(F)(F)F)cc1 (centres undefined)
